Consider 52 compounds from ChEMBL document CHEMBL2311526, “Phthalazinone inhibitors of inosine-5'-monophosphate dehydrogenase from Cryptosporidium parvum” (Bioorg Med Chem Lett, 2013).

In data set [1] the target is T1, Inosine-5'-monophosphate dehydrogenase (Cryptosporidium parvum, UniProt Q8T6T2).
T1 sequence (Q8T6T2 whole entry): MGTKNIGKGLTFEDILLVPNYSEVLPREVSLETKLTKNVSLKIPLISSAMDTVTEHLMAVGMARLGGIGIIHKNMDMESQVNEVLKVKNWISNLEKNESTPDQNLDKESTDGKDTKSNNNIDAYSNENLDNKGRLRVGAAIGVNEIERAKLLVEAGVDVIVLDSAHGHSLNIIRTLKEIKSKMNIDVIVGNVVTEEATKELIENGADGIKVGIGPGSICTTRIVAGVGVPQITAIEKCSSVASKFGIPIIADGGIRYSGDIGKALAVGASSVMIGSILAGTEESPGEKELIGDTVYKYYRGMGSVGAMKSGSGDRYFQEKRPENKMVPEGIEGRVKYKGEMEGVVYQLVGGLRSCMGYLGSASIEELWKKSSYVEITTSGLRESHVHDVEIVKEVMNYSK
In words: Inhibition of recombinant Cryptosporidium parvum IMPDH assessed as production of NADH by fluorescence assay in presence of 0.05% BSA. The gist of the method:
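Enzyme inhibition was measured with 0.05% fatty acid free BSA added, to assess non-specific binding.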

In data set [2] the target is T1, Inosine-5'-monophosphate dehydrogenase. As to the kind of experiment: Inhibition of recombinant Cryptosporidium parvum IMPDH assessed as production of NADH by fluorescence assay.
Another data set relates to Cryptosporidium parvum. As to the kind of experiment: Antiparasitic activity against Cryptosporidium parvum infected in IL12 knockout mouse model at 250 mg/kg, po for 7 days. In kind it is functional, organism-based. Also on record: dose 250 mg/kg. The gist of the method:
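IL12 knockout mice were inoculated with 1,000 oocysts and, from 4 h post-infection, dosed by gavage once daily for 7 days at 250 mg/kg in 10% DMSO/corn oil. Controls were vehicle and paromomycin 2000 mg/kg. Oocysts from feces (days 0, 4, 7) were purified on sucrose gradients, stained 20 min with FITC-labelled OW50 antibody, and counted by flow cytometry, with ANOVA.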

Data set [3] concerns Toxoplasma gondii. As to the kind of experiment: Selectivity ratio for EC50 for wild type Toxoplasma gondii to EC50 for Cryptosporidium parvum IMPDH expressing Toxoplasma gondii. In kind it is functional.
Data set [4] deals with Toxoplasma gondii. As to the kind of experiment: Antiparasitic activity against Cryptosporidium parvum IMPDH expressing Toxoplasma gondii assessed as growth inhibition. The format is functional, organism-based.
Data set [5] deals with Toxoplasma gondii. As to the kind of experiment: Antiparasitic activity against wild type Toxoplasma gondii assessed as growth inhibition. The format is functional, organism-based.
The subject of another data set is Liver. As to the kind of experiment: Half life in mouse liver microsomes. In kind it is ADME, Microsome.
Data set [6] addresses T2, Inosine-5'-monophosphate dehydrogenase (Cryptosporidium parvum) (UniProt Q8T6T2).
T2 sequence (whole entry): T1 sequence (Q8T6T2 whole entry)
In words: Pure noncompetitive inhibition of recombinant Cryptosporidium parvum IMPDH with respect to NAD+.

Data set [7] has as its target T2, Inosine-5'-monophosphate dehydrogenase (Cryptosporidium parvum). In words: Mixed type inhibition of recombinant Cryptosporidium parvum IMPDH with respect to NAD+.

The source made the active and inactive calls. The rule behind the calls is not given here. A value given as a limit tells only on which side of the number the result lay.

As a reminder, the IC50 is the concentration needed to halve the response being measured. As for `Cn1nc(CC(=O)Nc2ccc(Cl)c(Cl)c2)c2ccccc2c1=O`, the IC50 in data set [1] amounted to 95 nM; in data set [2], 55 nM. Regarding `Cn1nc(CC(=O)Nc2ccc(Cl)cc2Cl)c2ccccc2c1=O`, the IC50 in [2] is above 5000 nM. Same read-out and setting: the value for `Cn1nc(CC(=O)Nc2cc(Cl)cc(Cl)c2)c2ccccc2c1=O` was above 5000 nM. For the compound `Cc1cc2cc(NC(=O)Cc3nn(C)c(=O)c4ccccc34)ccc2o1`, the IC50 in [1] is 72 nM; in data set [2] it was 64 nM. Consider `Cn1nc(CC(=O)Nc2ccc3ocnc3c2)c2ccccc2c1=O`, for which, in data set [2], the IC50 was above 5000 nM. As usually defined, the EC50 is the concentration at which the effect is half-maximal. As for `Cn1nc(CC(=O)Nc2ccc(Cl)c(C(F)(F)F)c2)c2ccccc2c1=O`, the result with Cryptosporidium parvum was inactive. In addition, the “Ratio EC50” value in the data set on Toxoplasma gondii [3] came to 60. Besides, the EC50 in the data set on Toxoplasma gondii [4] worked out at 400 nM; in the data set on Toxoplasma gondii [5], 23000 nM. For the same compound, the values for the IC50 in [1] and in data set [2] were 25 nM and 13 nM, respectively. This compound registered a t1/2 in the data set with Liver of 1.32 h. Besides, the Kii in data set [6] was 3.4 nM. The Kis in data set [6] is 3.4 nM. For the compound `Cn1nc(CC(=O)Nc2ccc(F)cc2)c2ccccc2c1=O`, the IC50 in data set [2] is above 5000 nM.

Consider `Cn1nc(CC(=O)NN)c2ccccc2c1=O`, for which the IC50 in data set [2] is above 5000 nM.

In the case of `Cn1nc(CC(=O)Nc2ccc(Cl)cc2C(F)(F)F)c2ccccc2c1=O`, the IC50 in data set [2] was above 5000 nM. Consider `Cn1nc(CC(=O)Nc2ccc(C#N)cc2)c2ccccc2c1=O`, for which the IC50 came to 940 nM in data set [1] and 950 nM in data set [2].

Regarding `Cn1nc(CC(=O)Nc2ccc3c(c2)oc2ccccc23)c2ccccc2c1=O`, in [2], the IC50 was above 5000 nM. Regarding `Cn1nc(CC(=O)Nc2cc(Cl)c(Cl)c(Cl)c2)c2ccccc2c1=O`, in data set [2], the IC50 was above 5000 nM.

Regarding `CC(C)c1ccc(NC(=O)Cc2nn(C)c(=O)c3ccccc23)cc1`, in [2], the IC50 was above 5000 nM. As to `CCOc1ccc(NC(=O)Cc2nn(C)c(=O)c3ccccc23)cc1`, the IC50 in data set [2] was above 5000 nM. Take `Cn1nc(CC(=O)Nc2ccc(Cl)cc2)c2ccccc2c1=O`: the IC50 in data set [1] is 280 nM; in data set [2] it was 230 nM. On to `Cc1ccc(NC(=O)Cc2nn(C)c(=O)c3ccccc23)cc1`, for which the IC50 in data set [2] is above 5000 nM.

As to `Cn1nc(CC(=O)Nc2ccc(Br)c(C(F)(F)F)c2)c2ccccc2c1=O`, the “Ratio EC50” value in the data set with Toxoplasma gondii [3] is on record as 14. For the same compound, the values for the EC50 in the data set with Toxoplasma gondii [4] and with Toxoplasma gondii [5] were 300 nM and 4000 nM, respectively. The IC50 was determined as 48 nM in [1] and 24 nM in [2]. With `Cc1cc(NC(=O)Cc2nn(C)c(=O)c3ccccc23)ccc1Cl`, the IC50 in data set [1] was 96 nM; in data set [2] it was 79 nM. On to `CCn1c2ccccc2c2cc(NC(=O)Cc3nn(C)c(=O)c4ccccc34)ccc21`, for which the IC50 in data set [2] was above 5000 nM. As for `Cn1nc(CC(=O)Nc2ccc(Br)cc2F)c2ccccc2c1=O`, the IC50 was 1700 nM in data set [1] and 1100 nM in data set [2]. Consider `Cn1nc(CC(=O)Nc2ccc3ccccc3c2)c2ccccc2c1=O`, for which the IC50 in data set [1] was 140 nM; in data set [2], 63 nM. `COc1ccccc1NC(=O)Cc1nn(C)c(=O)c2ccccc12`: in data set [2], the IC50 was above 5000 nM. `Cc1cc(NC(=O)Cc2nn(C)c(=O)c3ccccc23)ccc1C#N`: the IC50 in [1] came out at 460 nM; in [2] it was 400 nM. Regarding `Cn1nc(CC(=O)Nc2ccc3oc4c(c3c2)CCCC4)c2ccccc2c1=O`, the “Ratio EC50” value in the data set with Toxoplasma gondii [3] came to 2. Besides, the EC50 is 500 nM with Toxoplasma gondii [4] and 1000 nM with Toxoplasma gondii [5]. The IC50 in data set [1] was determined as 150 nM; in [2], 20 nM. Turning to `Cn1nc(CC(=O)Nc2ccc(Br)cc2Br)c2ccccc2c1=O`, the IC50 in [2] is above 5000 nM.

As to `Cn1nc(CC(=O)Nc2ccc(Cl)c(F)c2)c2ccccc2c1=O`, the IC50 in [1] was found to be 240 nM; in data set [2], 200 nM. Take `Cn1nc(CC(=O)Nc2ccc3[nH]c4ccccc4c3c2)c2ccccc2c1=O`: the IC50 in [2] is above 5000 nM. As for `COc1ccc(CNC(=O)Cc2nn(C)c(=O)c3ccccc23)cc1`, the IC50 in [2] was above 5000 nM. For the compound `Cn1nc(CC(=O)Nc2ccc(Br)cc2C(F)(F)F)c2ccccc2c1=O`, the IC50 in data set [2] was above 5000 nM. As for `O=C(Cc1n[nH]c(=O)c2ccccc12)Nc1ccc(Cl)c(C(F)(F)F)c1`, the IC50 in data set [1] worked out at 61 nM; in [2], 40 nM. Turning to `COc1cccc(NC(=O)Cc2nn(C)c(=O)c3ccccc23)c1`, the IC50 in data set [2] was above 5000 nM. On to `Cn1nc(CC(=O)Nc2ccc3occc3c2)c2ccccc2c1=O`, for which the IC50 in [1] was 85 nM; in data set [2], 93 nM. Turning to `Cn1nc(CC(=O)Nc2ccc(S(C)(=O)=O)cc2)c2ccccc2c1=O`, the IC50 in data set [2] was above 5000 nM. `COc1ccc(NC(=O)Cc2nn(C)c(=O)c3ccccc23)cc1C(F)(F)F`: the IC50 in [2] was above 5000 nM. `Cn1nc(CC(=O)Nc2ccc(OC(F)(F)F)cc2)c2ccccc2c1=O`: the IC50 in data set [2] is above 5000 nM. Regarding `Cn1nc(CC(=O)Nc2cccc(C(F)(F)F)c2)c2ccccc2c1=O`, in [2], the IC50 is above 5000 nM. `Cn1nc(CC(=O)Nc2ccc(F)c(C(F)(F)F)c2)c2ccccc2c1=O`: the IC50 in [1] and in data set [2] was 150 nM throughout. Regarding `Cn1nc(CC(=O)Nc2ccc(C(F)(F)F)cc2)c2ccccc2c1=O`, the IC50 in data set [2] is above 5000 nM.

Turning to `Cn1nc(CC(=O)Nc2ccc(Br)c(Cl)c2)c2ccccc2c1=O`, the IC50 in data set [1] stood at 75 nM; in data set [2] it was 30 nM. As for `Cn1nc(CC(=O)Nc2cc(F)c(F)c(F)c2)c2ccccc2c1=O`, in data set [2], the IC50 is above 5000 nM.

Take `Cn1nc(CC(=O)Nc2cccc(Cl)c2)c2ccccc2c1=O`: the IC50 in data set [2] is above 5000 nM. As for `Cn1nc(CC(=O)Nc2ccc(N)c(C(F)(F)F)c2)c2ccccc2c1=O`, in data set [2], the IC50 is above 5000 nM.

In the case of `COc1cc(NC(=O)Cc2nn(C)c(=O)c3ccccc23)ccc1Cl`, the IC50 in data set [1] turned out to be 40 nM; in data set [2], 33 nM. For `COc1ccc(NC(=O)Cc2nn(C)c(=O)c3ccccc23)cc1`, in data set [7], the Kii worked out at 7 µM. For the same compound, in [7], the Kis amounted to 1.8 µM. Moreover, the IC50 came out at 930 nM in data set [1] and 1000 nM in data set [2]. Turning to `Cc1cc(NC(=O)Cc2nn(C)c(=O)c3ccccc23)ccc1Br`, the IC50 in [1] amounted to 140 nM; in data set [2] it was 70 nM. Consider `Cn1nc(CC(=O)Nc2ccc3oc4ccccc4c3c2)c2ccccc2c1=O`, for which the “Ratio EC50” value with Toxoplasma gondii [3] is 7. Further, the EC50 in the data set on Toxoplasma gondii [4] is 400 nM; with Toxoplasma gondii [5], 3000 nM. Besides, the IC50 in [1] was 30 nM.

In the case of `Cn1nc(CC(=O)Nc2ccc(Br)cc2)c2ccccc2c1=O`, the IC50 in data set [1] and in data set [2] was 130 nM throughout. With `Cn1nc(CC(=O)Nc2ccc(C#N)c(Cl)c2)c2ccccc2c1=O`, the values for the IC50 in [1] and in data set [2] were 470 nM and 290 nM, respectively. As to `Cn1nc(CC(=O)Nc2ccc(C#N)c(C(F)(F)F)c2)c2ccccc2c1=O`, the results for the IC50 in data set [1] and in data set [2] were 52 nM and 54 nM, respectively. For the compound `O=C(Cc1n[nH]c(=O)c2ccccc12)Nc1ccc(Br)c(C(F)(F)F)c1`, the values for the IC50 in data set [1] and in data set [2] were 130 nM and 32 nM, respectively. Taken in the same sequence, the figures for `Cn1nc(CC(=O)Nc2ccc(C#N)c(C#N)c2)c2ccccc2c1=O` were above 2500 nM and above 2500 nM. Turning to `Cn1nc(CC(=O)NC(C)(C)C)c2ccccc2c1=O`, the IC50 in [2] is above 5000 nM.
